Read-outs that look alike come from different tables or passages of the source.
Assays:
RPMI-8226 cells = assay: Cellular proliferation assay; type: cell-based; settings: Homo sapiens, RPMI-8226, 48 h, read-out: IC50 (cell viability)
U266 cells = assay: Cellular proliferation assay; type: cell-based; settings: Homo sapiens, U-266, 48 h, read-out: IC50 (cell viability)
[1] = system: proteasome chymotrypsin-like activity; assay: Proteasome-Glo assay in intact MM cells, chymotrypsin-like activity; type: cell-based, human; settings: read-out: Chymotrypsin-like IC50, 24 hours incubation
Summary of the method: (§1)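 MM.1S, MM.1R and RPMI-8226 human myeloma lines were grown in RPMI medium with 10% FBS and antibiotics. Activity was read as luminescence with the Proteasome-Glo kit, following the manufacturer's protocol.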

[2] = system: proteasome trypsin-like activity; assay: Proteasome-Glo assay in intact MM cells, trypsin-like activity; type: cell-based, human; settings: read-out: Trypsin-like IC50, 24 hours incubation
Summary of the method: as §1

MM.1S cells = assay: In vitro cell invasion assay; type: cell-based, human; settings: MM.1S cells pretreated at IC50 value, Matrigel invasion chamber

## CC(C)C[C@H](NC(=O)[C@H](Cc1ccccc1)NC(=O)c1cnccn1)B(O)O [Bortezomib]
RPMI-8226 cells
  IC50: […]
U266 cells
  IC50: 13.5 nM
[1]; MM1R cell line
  IC50: […]
[1]; MM1S cell line
  IC50: […]
[1]; RPMI822G cell line
  IC50: […]
[1]; U266 cell line
  IC50: […]
[2]; MM1R cell line
  IC50: > 18 nM
[2]; MM1S cell line
  IC50: > 18 nM
[2]; RPMI822G cell line
  IC50: > 18 nM
[2]; U266 cell line
  IC50: > 18 nM
MM.1S cells
  inhibition of invasiveness compared to control: 37.42%

From PMC4036123 (Cancer chemotherapy and pharmacology, 2014)
